Where a SMILES comes first, the peptide text is derived from it. [ ]: non-standard residue; d: D form. Bip = N[C@@H](Cc1ccc(-c2ccccc2)cc1)C(=O)O; 1Nal = N[C@@H](Cc1cccc2ccccc12)C(=O)O; Hyp = O=C(O)[C@@H]1C[C@@H](O)CN1; Aib = CC(C)(N)C(=O)O
Tests used:
[1] = biological target: T1, Pituitary adenylate cyclase-activating polypeptide type I receptor (Homo sapiens, UniProt P41586); assay: Displacement of [125I]Ac-PACAP27 from human recombinant PAC1 receptor expressed in CHO cells by gamma- counter; format: cell-based
Target sequence in this assay (P41586 whole entry): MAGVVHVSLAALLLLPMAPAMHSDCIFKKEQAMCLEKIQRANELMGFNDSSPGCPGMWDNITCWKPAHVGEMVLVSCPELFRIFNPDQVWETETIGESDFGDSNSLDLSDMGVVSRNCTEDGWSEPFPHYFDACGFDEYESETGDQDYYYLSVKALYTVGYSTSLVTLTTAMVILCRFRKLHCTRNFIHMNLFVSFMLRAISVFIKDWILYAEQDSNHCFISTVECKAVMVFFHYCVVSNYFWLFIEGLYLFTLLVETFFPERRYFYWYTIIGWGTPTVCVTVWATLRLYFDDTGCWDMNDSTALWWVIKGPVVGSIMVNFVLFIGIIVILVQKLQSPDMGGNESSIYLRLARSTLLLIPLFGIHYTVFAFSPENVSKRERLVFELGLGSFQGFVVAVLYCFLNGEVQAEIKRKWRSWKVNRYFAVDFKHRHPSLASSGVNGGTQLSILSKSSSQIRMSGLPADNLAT

[2] = biological target: T1, Pituitary adenylate cyclase-activating polypeptide type I receptor; assay: Agonist activity at human recombinant PAC1 receptor expressed in CHO cells assessed as PACAP38-induced calcium mobilization by FLIPR assay; format: functional, cell-based
Outline: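 CHO cells stably expressing recombinant human PAC1, plated 24 h before assay, loaded with fluo-4 AM for 60 min at 37 °C in the dark, then rinsed into HBSS for 15 min at 37 °C. EC50 and efficacy came from nonlinear regression; 4-10 independent assays in duplicate.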
Target sequence in this assay (P41586 whole entry): as above

[3] = biological target: T1, Pituitary adenylate cyclase-activating polypeptide type I receptor; assay: Agonist activity at human recombinant PAC1 receptor expressed in CHO cells assessed as PACAP38-induced calcium mobilization by FLIPR assay relative to PACAP38; format: functional, cell-based
Outline: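 CHO cells stably expressing recombinant human PAC1, plated 24 h before assay, loaded with fluo-4 AM for 60 min at 37 °C in the dark, then rinsed into HBSS for 15 min at 37 °C. Peptide was added 18 s into a 150 s read (ex 480/em 525 nm), at final concentrations of 1 × 10-12 to 1 × 10^-5 M. Response was normalised to 1 × 10^-5 M PACAP38 on each plate. EC50 and efficacy came from nonlinear regression; 4-10 independent assays in duplicate.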
Target sequence in this assay (P41586 21-468 limits assumed): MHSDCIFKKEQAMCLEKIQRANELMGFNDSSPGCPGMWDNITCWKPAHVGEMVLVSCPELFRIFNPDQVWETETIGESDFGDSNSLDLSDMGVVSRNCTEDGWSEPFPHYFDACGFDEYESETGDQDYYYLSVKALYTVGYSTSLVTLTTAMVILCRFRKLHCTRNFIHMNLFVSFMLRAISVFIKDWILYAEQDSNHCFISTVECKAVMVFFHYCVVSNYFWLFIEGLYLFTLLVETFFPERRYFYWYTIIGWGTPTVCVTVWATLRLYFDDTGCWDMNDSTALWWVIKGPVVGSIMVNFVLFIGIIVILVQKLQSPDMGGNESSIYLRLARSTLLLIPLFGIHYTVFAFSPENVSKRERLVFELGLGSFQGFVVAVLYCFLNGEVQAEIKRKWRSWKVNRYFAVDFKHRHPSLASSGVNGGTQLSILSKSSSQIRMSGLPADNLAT

Structure (SMILES)	IC50 [1]	EC50 [2]	Emax [3]
CC[C@H](C)[C@H](NC(=O)C(C)(C)NC(=O)[C@H](CC(=O)O)NC(=O)[C@H](CO)NC(=O)[C@@H](N)Cc1cnc[nH]1)C(=O)N[C@@H](Cc1ccccc1)C(=O)N[C@H](C(=O)N[C@@H](CC(=O)O)C(=O)N[C@@H](CO)C(=O)N[C@@H](Cc1ccc(O)cc1)C(=O)N[C@@H](CO)C(=O)N[C@@H](CCCNC(=N)N)C(=O)N[C@@H](Cc1ccc(O)cc1)C(=O)N[C@@H](CCCNC(=N)N)C(=O)N[C@@H](CCCCN)C(=O)N[C@@H](CCC(N)=O)C(=O)N[C@@H](CCSC)C(=O)N[C@@H](C)C(=O)N[C@H](C(=O)N[C@@H](CCCCN)C(=O)N[C@@H](CCCCN)C(=O)N[C@@H](Cc1ccc(O)cc1)C(=O)N[C@@H](CC(C)C)C(=O)N[C@@H](C)C(=O)N[C@@H](C)C(=O)N[C@H](C(=O)N[C@@H](CC(C)C)C(N)=O)C(C)C)C(C)C)[C@@H](C)O	51.4 nM	49.4 nM	90.2%
CC[C@H](C)[C@H](NC(=O)C(C)(C)NC(=O)[C@H](CC(=O)O)NC(=O)[C@H](CO)NC(=O)[C@@H](N)Cc1cnc[nH]1)C(=O)N[C@@H](Cc1ccccc1)C(=O)N[C@H](C(=O)N[C@@H](CC(=O)O)C(=O)N[C@@H](CO)C(=O)N[C@@H](Cc1ccc(O)cc1)C(=O)N[C@@H](CO)C(=O)N[C@@H](CCCNC(=N)N)C(=O)N[C@@H](Cc1ccc(O)cc1)C(=O)N[C@@H](CCCNC(=N)N)C(=O)N[C@@H](CCCCN)C(=O)N[C@@H](CCC(N)=O)C(=O)N[C@@H](CCSC)C(=O)N[C@@H](C)C(=O)N[C@H](C(=O)N[C@@H](CCCCN)C(=O)N[C@@H](CCCCN)C(=O)N[C@@H](Cc1ccc(O)cc1)C(=O)N[C@@H](CC(C)C)C(=O)N[C@@H](C)C(=O)N[C@@H](C)C(=O)N[C@H](C(=O)N[C@@H](CC(C)C)C(=O)NCC(=O)N[C@@H](CCCCN)C(=O)N[C@@H](CCCNC(=N)N)C(=O)N[C@@H](Cc1ccc(O)cc1)C(=O)N[C@@H](CCCCN)C(=O)N[C@@H](CCC(N)=O)C(=O)N[C@@H](CCCNC(=N)N)C(=O)N[C@H](C(=O)N[C@@H](CCCCN)C(=O)N[C@@H](CC(N)=O)C(=O)N[C@@H](CCCCN)C(N)=O)C(C)C)C(C)C)C(C)C)[C@@H](C)O (H-HSD[Aib]IFTDSYSRYRKQMAVKKYLAAVLGKRYKQRVKNK-NH2)	9.2 nM	3.3 nM	84%
CC[C@H](C)[C@H](NC(=O)CNC(=O)[C@H](CC(=O)O)NC(=O)[C@H](CO)N(C)C(=O)[C@@H](N)Cc1cnc[nH]1)C(=O)N[C@@H](Cc1ccccc1)C(=O)N[C@H](C(=O)N[C@@H](CC(=O)O)C(=O)N[C@@H](CO)C(=O)N[C@@H](Cc1ccc(O)cc1)C(=O)N[C@@H](CO)C(=O)N[C@@H](CCCNC(=N)N)C(=O)N[C@@H](Cc1ccc(O)cc1)C(=O)N[C@@H](CCCNC(=N)N)C(=O)N[C@@H](CCCCN)C(=O)N[C@@H](CCC(N)=O)C(=O)N[C@@H](CCSC)C(=O)N[C@@H](C)C(=O)N[C@H](C(=O)N[C@@H](CCCCN)C(=O)N[C@@H](CCCCN)C(=O)N[C@@H](Cc1ccc(O)cc1)C(=O)N[C@@H](CC(C)C)C(=O)N[C@@H](C)C(=O)N[C@@H](C)C(=O)N[C@H](C(=O)N[C@@H](CC(C)C)C(=O)NCC(=O)N[C@@H](CCCCN)C(=O)N[C@@H](CCCNC(=N)N)C(=O)N[C@@H](Cc1ccc(O)cc1)C(=O)N[C@@H](CCCCN)C(=O)N[C@@H](CCC(N)=O)C(=O)N[C@@H](CCCNC(=N)N)C(=O)N[C@H](C(=O)N[C@@H](CCCCN)C(=O)N[C@@H](CC(N)=O)C(=O)N[C@@H](CCCCN)C(N)=O)C(C)C)C(C)C)C(C)C)[C@@H](C)O	9.1 nM	110 nM	87.7%
CC[C@H](C)[C@H](NC(=O)CNC(=O)[C@H](CC(=O)O)N(C)C(=O)[C@H](CO)NC(=O)[C@@H](N)Cc1cnc[nH]1)C(=O)N[C@@H](Cc1ccccc1)C(=O)N[C@H](C(=O)N[C@@H](CC(=O)O)C(=O)N[C@@H](CO)C(=O)N[C@@H](Cc1ccc(O)cc1)C(=O)N[C@@H](CO)C(=O)N[C@@H](CCCNC(=N)N)C(=O)N[C@@H](Cc1ccc(O)cc1)C(=O)N[C@@H](CCCNC(=N)N)C(=O)N[C@@H](CCCCN)C(=O)N[C@@H](CCC(N)=O)C(=O)N[C@@H](CCSC)C(=O)N[C@@H](C)C(=O)N[C@H](C(=O)N[C@@H](CCCCN)C(=O)N[C@@H](CCCCN)C(=O)N[C@@H](Cc1ccc(O)cc1)C(=O)N[C@@H](CC(C)C)C(=O)N[C@@H](C)C(=O)N[C@@H](C)C(=O)N[C@H](C(=O)N[C@@H](CC(C)C)C(=O)NCC(=O)N[C@@H](CCCCN)C(=O)N[C@@H](CCCNC(=N)N)C(=O)N[C@@H](Cc1ccc(O)cc1)C(=O)N[C@@H](CCCCN)C(=O)N[C@@H](CCC(N)=O)C(=O)N[C@@H](CCCNC(=N)N)C(=O)N[C@H](C(=O)N[C@@H](CCCCN)C(=O)N[C@@H](CC(N)=O)C(=O)N[C@@H](CCCCN)C(N)=O)C(C)C)C(C)C)C(C)C)[C@@H](C)O	10.4 nM	219 nM	92.5%

Compounds with a lower IC50 [1], results first:

IC50 [1]	EC50 [2]	Emax [3]	Structure (SMILES)
8.6 nM	0.7 nM	94%	CC[C@H](C)[C@H](NC(=O)CNC(=O)[C@H](CC(=O)O)NC(=O)[C@@H]1C[C@@H](O)CN1C(=O)[C@@H](N)Cc1cnc[nH]1)C(=O)N[C@@H](Cc1ccccc1)C(=O)N[C@H](C(=O)N[C@@H](CC(=O)O)C(=O)N[C@@H](CO)C(=O)N[C@@H](Cc1ccc(O)cc1)C(=O)N[C@@H](CO)C(=O)N[C@@H](CCCNC(=N)N)C(=O)N[C@@H](Cc1ccc(O)cc1)C(=O)N[C@@H](CCCNC(=N)N)C(=O)N[C@@H](CCCCN)C(=O)N[C@@H](CCC(N)=O)C(=O)N[C@@H](CCSC)C(=O)N[C@@H](C)C(=O)N[C@H](C(=O)N[C@@H](CCCCN)C(=O)N[C@@H](CCCCN)C(=O)N[C@@H](Cc1ccc(O)cc1)C(=O)N[C@@H](CC(C)C)C(=O)N[C@@H](C)C(=O)N[C@@H](C)C(=O)N[C@H](C(=O)N[C@@H](CC(C)C)C(=O)NCC(=O)N[C@@H](CCCCN)C(=O)N[C@@H](CCCNC(=N)N)C(=O)N[C@@H](Cc1ccc(O)cc1)C(=O)N[C@@H](CCCCN)C(=O)N[C@@H](CCC(N)=O)C(=O)N[C@@H](CCCNC(=N)N)C(=O)N[C@H](C(=O)N[C@@H](CCCCN)C(=O)N[C@@H](CC(N)=O)C(=O)N[C@@H](CCCCN)C(N)=O)C(C)C)C(C)C)C(C)C)[C@@H](C)O (H-H[Hyp]DGIFTDSYSRYRKQMAVKKYLAAVLGKRYKQRVKNK-NH2)
7.8 nM	7.4 nM	94.2%	CC[C@H](C)[C@H](NC(=O)CNC(=O)[C@H](CC(=O)O)NC(=O)[C@@H]1CCCN1C(=O)[C@@H](N)Cc1cnc[nH]1)C(=O)N[C@@H](Cc1ccccc1)C(=O)N[C@H](C(=O)N[C@@H](CC(=O)O)C(=O)N[C@@H](CO)C(=O)N[C@@H](Cc1ccc(O)cc1)C(=O)N[C@@H](CO)C(=O)N[C@@H](CCCNC(=N)N)C(=O)N[C@@H](Cc1ccc(O)cc1)C(=O)N[C@@H](CCCNC(=N)N)C(=O)N[C@@H](CCCCN)C(=O)N[C@@H](CCC(N)=O)C(=O)N[C@@H](CCSC)C(=O)N[C@@H](C)C(=O)N[C@H](C(=O)N[C@@H](CCCCN)C(=O)N[C@@H](CCCCN)C(=O)N[C@@H](Cc1ccc(O)cc1)C(=O)N[C@@H](CC(C)C)C(=O)N[C@@H](C)C(=O)N[C@@H](C)C(=O)N[C@H](C(=O)N[C@@H](CC(C)C)C(N)=O)C(C)C)C(C)C)[C@@H](C)O
5.4 nM	1.1 nM	105%	CC[C@H](C)[C@H](NC(=O)CNC(=O)[C@H](CC(=O)O)NC(=O)[C@H](CO)NC(=O)[C@@H](N)Cc1cnc[nH]1)C(=O)N[C@@H](Cc1ccc(-c2ccccc2)cc1)C(=O)N[C@H](C(=O)N[C@@H](CC(=O)O)C(=O)N[C@@H](CO)C(=O)N[C@@H](Cc1ccc(O)cc1)C(=O)N[C@@H](CO)C(=O)N[C@@H](CCCNC(=N)N)C(=O)N[C@@H](Cc1ccc(O)cc1)C(=O)N[C@@H](CCCNC(=N)N)C(=O)N[C@@H](CCCCN)C(=O)N[C@@H](CCC(N)=O)C(=O)N[C@@H](CCSC)C(=O)N[C@@H](C)C(=O)N[C@H](C(=O)N[C@@H](CCCCN)C(=O)N[C@@H](CCCCN)C(=O)N[C@@H](Cc1ccc(O)cc1)C(=O)N[C@@H](CC(C)C)C(=O)N[C@@H](C)C(=O)N[C@@H](C)C(=O)N[C@H](C(=O)N[C@@H](CC(C)C)C(=O)NCC(=O)N[C@@H](CCCCN)C(=O)N[C@@H](CCCNC(=N)N)C(=O)N[C@@H](Cc1ccc(O)cc1)C(=O)N[C@@H](CCCCN)C(=O)N[C@@H](CCC(N)=O)C(=O)N[C@@H](CCCNC(=N)N)C(=O)N[C@H](C(=O)N[C@@H](CCCCN)C(=O)N[C@@H](CC(N)=O)C(=O)N[C@@H](CCCCN)C(N)=O)C(C)C)C(C)C)C(C)C)[C@@H](C)O (H-HSDGI[Bip]TDSYSRYRKQMAVKKYLAAVLGKRYKQRVKNK-NH2)
5 nM	1.4 nM	106%	CC[C@H](C)[C@H](NC(=O)CNC(=O)[C@H](CC(=O)O)NC(=O)[C@H](CO)NC(=O)[C@@H](N)Cc1cnc[nH]1)C(=O)N[C@@H](Cc1cccc2ccccc12)C(=O)N[C@H](C(=O)N[C@@H](CC(=O)O)C(=O)N[C@@H](CO)C(=O)N[C@@H](Cc1ccc(O)cc1)C(=O)N[C@@H](CO)C(=O)N[C@@H](CCCNC(=N)N)C(=O)N[C@@H](Cc1ccc(O)cc1)C(=O)N[C@@H](CCCNC(=N)N)C(=O)N[C@@H](CCCCN)C(=O)N[C@@H](CCC(N)=O)C(=O)N[C@@H](CCSC)C(=O)N[C@@H](C)C(=O)N[C@H](C(=O)N[C@@H](CCCCN)C(=O)N[C@@H](CCCCN)C(=O)N[C@@H](Cc1ccc(O)cc1)C(=O)N[C@@H](CC(C)C)C(=O)N[C@@H](C)C(=O)N[C@@H](C)C(=O)N[C@H](C(=O)N[C@@H](CC(C)C)C(=O)NCC(=O)N[C@@H](CCCCN)C(=O)N[C@@H](CCCNC(=N)N)C(=O)N[C@@H](Cc1ccc(O)cc1)C(=O)N[C@@H](CCCCN)C(=O)N[C@@H](CCC(N)=O)C(=O)N[C@@H](CCCNC(=N)N)C(=O)N[C@H](C(=O)N[C@@H](CCCCN)C(=O)N[C@@H](CC(N)=O)C(=O)N[C@@H](CCCCN)C(N)=O)C(C)C)C(C)C)C(C)C)[C@@H](C)O (H-HSDGI[1Nal]TDSYSRYRKQMAVKKYLAAVLGKRYKQRVKNK-NH2)

Reference: ChEMBL document CHEMBL1138520, “Molecular and conformational determinants of pituitary adenylate cyclase-activating polypeptide (PACAP) for activation of the PAC1 receptor” (J Med Chem, 2009)
